# Rows were chosen to be rich in hits. Some 1.3% of all compounds tested hit in one or more screens of this group.
# TPT1 inhibitor: Candida albicans TPT1 enzyme inhibitors, primary screen, biochemical, fluorescence polarization. 300,000 compounds, 0.81% hits. inhibition, % at 5 µM. recombinant caTPT1, FP RNA substrate dephosphorylation;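 active = inhibition above the mean of all tested compounds plus 3 SD, set per screening campaign, cut at about 24% in these data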
# Xi reactivation: activators of inactive X chromosome reactivation, primary screen, imaging, XiGFP fibroblasts, GFP high-content imaging, set 2; XiGFP mouse fibroblasts, % GFP-positive cells imaging, 3 d; cells co-treated with 5-aza-dC sensitizer; scaled so ellipticine positive control = 100%; activation, % at 7.58 µM; 360,000 compounds, 0.055% hits;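 active = mean normalized replicate activation at least 10% and every replicate at or above 10%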
#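 Material: XiGFP fibroblasts, SV40-immortalized; Buffer or medium: DMEM containing 5-aza-dC; Compound dosing: single point; Times: 3 days compound exposure.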
# aDG glyco up: activators of alpha-DG glycosylation, primary screen, uHTS, Pro5-aDG cells, AlphaScreen; alpha-DG glycosylation AlphaScreen (IIH6); 0% Pro5, 100% B10-LARGE cell signal; activation, % at 10 µM; 360,000 compounds, 0.22% hits;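 active = activation of at least 8% versus controls, or a plate z-score of at least 8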;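 also: Pro5 are CHO cells carrying HIG-tagged alpha-DG that lacks glycosylation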
# HNF4A DNA FP: change in binding of human HNF4A to DNA, primary screen, biochemical, fluorescence polarization, FITC-DNA; activity change, % at 10 µM; 360,000 compounds, 0.3% hits; AID 1224865, 2016; 1 h; in the data active = activity change above about 30%, passing the limit was not always enough
# CSN deneddyl inh: inhibitors of CSN-mediated cullin deneddylation, primary screen, biochemical, fluorescence polarization, uHTS; Purified CSN, SCF-Nedd8-OG deneddylation; inhibition, % at 12.5 µM; 360,000 compounds, 0.38% hits; AID 651999, 2013;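 active = pattern-corrected inhibition above about 35%, with an unprinted fluorescence ratio check between 0.5 and 1.5, limit read from the data, passing the limit was not always enough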
#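 Assay system: purified human Csn5 enzyme expressed in HEK293T cells; measure: % inhibition; also added: SCFSkp2-Nedd8OG substrate at 10 nM final; technique: fluorescence polarization; times: reaction 90 min, room temperature; medium: Tris buffer pH 7.5, NaCl, DTT, Tween-20, trehalose, ovalbumin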
# Rpn11 block: Rpn11 (PSMD14) deubiquitinase inhibitors, primary screen, biochemical, fluorescence polarization, uHTS | 360,000 compounds, 0.59% hits | inhibition, % at 20 µM | human 26S proteasome, Ub4-pepOG fluorescence polarization; 20S core pre-blocked with epoxomicin | 26S proteasome non-ATPase regulatory subunit 14 (Homo sapiens), O00487 | AID 588493, 2011;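 active = inhibition at 20 µM, scaled to each plate's controls, above about 33%, limit read from the data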
# Target sequence (O00487 whole entry, looked up): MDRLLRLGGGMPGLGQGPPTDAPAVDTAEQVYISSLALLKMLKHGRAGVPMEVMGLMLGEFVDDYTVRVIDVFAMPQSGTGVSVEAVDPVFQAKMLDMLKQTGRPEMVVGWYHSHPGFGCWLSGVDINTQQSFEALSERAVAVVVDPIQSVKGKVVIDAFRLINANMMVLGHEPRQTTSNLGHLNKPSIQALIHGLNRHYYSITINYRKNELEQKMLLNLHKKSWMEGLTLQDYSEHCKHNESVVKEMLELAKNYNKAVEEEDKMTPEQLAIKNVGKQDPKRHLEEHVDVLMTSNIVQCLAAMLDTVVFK
# TPT1 inh confirm: Candida albicans TPT1 inhibitors, confirmation, biochemical, fluorescence polarization, triplicate; shares compounds with TPT1 inhibitor; recombinant caTPT1, RNase T1 coupled; inhibition, % at 5 µM; 2,400 compounds, 74% hits; AID 2149, 2009;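 active = inhibition above the primary screen limit, the mean inhibition of all tested compounds plus 3 SD, cut at about 25% in these data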
# RNase T1 counter: RNase T1 inhibitors, counter-screen for TPT1 inhibitor project, biochemical, fluorescence polarization | shares compounds with TPT1 inhibitor | RNase T1 cleavage, 1536-well | inhibition, % at 5 µM | 2,400 compounds, 83% hits | AID 2153, 2009;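 active = inhibition above the solvent-only control well mean plus 3 SD, limit set per screening run, cut at about 23% in these data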;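 also: inhibitors block cleavage so intact labeled substrate keeps polarization high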
# Target sequence (P00651 whole entry, looked up): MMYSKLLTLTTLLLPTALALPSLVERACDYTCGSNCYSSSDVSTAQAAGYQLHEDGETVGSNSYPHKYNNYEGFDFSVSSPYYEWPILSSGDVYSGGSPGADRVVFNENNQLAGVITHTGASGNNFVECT
# Hits are given with their value; - = inactive; . = no result given.
SMILES,TPT1 inhibitor,Xi reactivation,aDG glyco up,HNF4A DNA FP,CSN deneddyl inh,Rpn11 block,TPT1 inh confirm,RNase T1 counter
Cc1ccc(-n2c(C)cc(/C=N/Nc3ccc([N+](=O)[O-])cn3)c2C)cc1,34,.,-,-,-,-,35,47
O=C(N/N=C/c1cc(Cl)cc(Cl)c1O)c1ccncc1,40,-,-,-,-,.,37,49
Cc1c(C(C)C)c(=O)n(-c2ccc(S(=O)(=O)NC3CCCCC3)cc2)n1C,-,-,-,-,-,-,.,.
COCCCn1c(-c2ccc(Cl)cc2)n[nH]c1=S,-,.,-,-,-,-,.,.
COc1ccc(-c2cnc3c(c2)C(=O)N([C@H](C)CO)C[C@@H](C)[C@@H](CN(C)Cc2ccc(C(=O)O)cc2)O3)cc1,.,-,.,.,.,.,.,.
COc1ccccc1/C=C/C=C1\Oc2c(ccc(O)c2CN(C)C)C1=O,32,-,-,-,-,.,33,45
CC(C(=O)c1ccc(Br)cc1)[n+]1cccc(NC(=O)c2ccccc2)c1 (stereo unspecified),-,-,-,-,-,-,.,.
N#Cc1cc2c(nc1SCC(=O)Nc1sc3c(c1C#N)CCC3)CCC2,-,.,-,-,-,-,.,.
CCOc1ccc2nc(N3C(=O)/C(=C/c4ccccc4)NC3=S)sc2c1,26,-,-,-,-,.,35,45
O=C1CC(=O)N(Cc2cccs2)C(=O)N1,62,.,-,-,-,-,-,23
NC(=O)Nc1ccc2c(c1)OCCO2,-,.,-,-,-,-,.,.
C=CCn1c(=O)/c(=C/c2ccc(C)o2)s/c1=C(/C#N)C(=O)c1ccccc1,106,.,-,-,45,.,144,142
CC(C)N1CCC2(CC1)C(C#N)=C(N)NC(S)=C2C#N,68,.,.,.,.,.,38,47
C[C@H]1CN([C@@H](C)CO)C(=O)c2cc(NC(=O)CCC(F)(F)F)ccc2O[C@H]1CN(C)C,.,-,.,.,.,.,.,.
Cc1csc(NC(=O)c2sc3nc(-c4cccs4)ccc3c2N)n1,27,.,.,.,.,.,26,41
COC(=O)C1C2CC3c4[nH]c5cc(OC)ccc5c4CCN3CC2CC(O)C1OC (stereo unspecified),.,.,-,-,-,-,.,.
N#Cc1ccccc1NC(=O)COC(=O)/C=C/c1cn(-c2ccccc2)nc1-c1ccc(Cl)cc1,.,-,-,-,-,-,.,.
Cc1ccc(S(=O)(=O)N2c3ccccc3CC2C)cc1 (stereo unspecified),-,-,-,-,-,-,.,.
C[C@@H]1CN([C@H](C)CO)C(=O)CCCn2cc(nn2)CO[C@@H]1CN(C)S(=O)(=O)c1ccc(C#N)cc1,.,-,.,.,.,.,.,.
COc1ccc(C2=NNC(=O)CC2)cc1,-,-,-,-,-,-,.,.
CCCC(=O)Nc1ccc2c(c1)OC[C@@H](C)N(Cc1ccccn1)C[C@@H](C)[C@@H](OC)CN(C)C2=O,.,-,.,.,.,.,.,.
CCNC(=O)C[C@H]1CC[C@H]2[C@@H](COC[C@@H](O)CN2C(=O)Nc2ccc3c(c2)OCO3)O1,.,-,.,.,.,.,.,.
CN(C)C(=O)C[C@@H]1C[C@@H]2c3cc(NS(C)(=O)=O)ccc3O[C@@H]2[C@H](CO)O1,.,-,.,.,.,.,.,.
CC1=Nc2ccc3ccccc3c2C1(C)C,85,-,-,-,35,.,44,55
CCN(CC)CCCNC(=O)c1cc2c(-c3cccc(OC)c3)nn(C)c2s1,37,-,-,-,-,-,-,-
SMILES,TPT1 inhibitor,Xi reactivation,aDG glyco up,HNF4A DNA FP,CSN deneddyl inh,Rpn11 block,TPT1 inh confirm,RNase T1 counter
O=Cc1ccc(OCc2ccccn2)cc1,51,.,-,-,-,-,-,-
Cc1ccc2nc(NC(=O)CSCC(=O)OCC(=O)c3ccccc3)sc2c1,30,-,-,-,-,-,-,-
CCOC(=O)/C(C#N)=C/N=c1ccc(C)cn1C,-,-,-,-,-,-,.,.
CCN(CC)c1ccc2cc(S(=O)(=O)c3ccc(C)cc3)c(=O)oc2c1,70,-,-,50,-,-,72,81
C=CCn1c(SCC(=O)N(CC)C2CCS(=O)(=O)C2)nc2ccccc2c1=O (stereo unspecified),52,-,-,-,-,-,-,-
CO[C@H]1CN(C)C(=O)c2ccc(NS(=O)(=O)CC(F)(F)F)cc2OC[C@@H](C)N(Cc2nccs2)C[C@H]1C,.,-,.,.,.,.,.,.
C[C@@H]1CCCCO[C@@H](CN(C)S(=O)(=O)c2cn(C)cn2)[C@@H](C)CN([C@H](C)CO)C(=O)c2cc(NC(=O)CCCN(C)C)ccc2O1,.,-,.,.,.,.,.,.
CC(=O)Nc1cccc(C(=O)/C=C/c2ccc(N(C)C)cc2)c1,103,-,-,83,-,.,100,99
CCCN1[C@@H]2c3ccc(-c4ccc(F)cc4)c(=O)n3C[C@H]1[C@H](CO)[C@H]2C(=O)NCC1CC1,.,-,.,.,.,.,.,.
CCOC(=O)c1c(-c2ccccc2)csc1NC(=O)/C(C#N)=C/c1ccc(O)c(OC)c1,177.8,-,-,-,-,.,192.0,174.1
CCC1CCCCN1CCCNC(=O)CNC(=O)Cn1ccc2ccccc2c1=O (stereo unspecified),37,.,-,-,-,-,-,-
CO[C@@H]1CN(C)C(=O)c2cc(NS(=O)(=O)CC(F)(F)F)ccc2OC[C@H](C)N(Cc2nccs2)C[C@H]1C,.,-,.,.,.,.,.,.
CSc1nc(-c2ccc(N(C)C)cc2)c(C#N)c(=O)n1C,31,-,-,-,-,-,41,52
COCC(=O)N(C)C[C@H]1Oc2cc(C#CC(C)(C)O)ccc2S(=O)(=O)N([C@H](C)CO)C[C@H]1C,.,-,.,.,.,.,.,.
O=C(N/N=C/c1cc(Br)cc(Br)c1O)c1cccc(N2CCCC2=O)c1,54,-,-,-,-,.,68,73
COc1ccc(NC(=O)N(C)C[C@@H]2OCCCC[C@H](C)Oc3ccc(NC(=O)NC(C)C)cc3C(=O)N([C@@H](C)CO)C[C@@H]2C)cc1,.,-,.,.,.,.,.,.
CC(C)(C)[S@](=O)N1Cc2cc(C(=O)N3CCCCC3)nc(-c3cccc(-c4cccc(C#N)c4)c3)c2[C@@H]1CCO,.,-,.,.,.,.,.,.

# Compound activity from PubChem.
